Assay outcomes from PubChem BioAssay.
The list is not random: actives were taken first. Their share in the collection is about 3.1%.
OX1R antag-1 = antagonists of human orexin 1 receptor (OX1R); Orexin/Hypocretin receptor type 1 (Homo sapiens), O43613; OX1R-expressing cells, FRET antagonist read-out; inhibition, % at 6.6 µM; 330,000 compounds, 1.8% hits; AID 485270, 2010; in the data active means inhibition mostly above about 38%, no sharp cut-off; inactive means mostly below about 40%
CHO parental Ca = ATP-evoked calcium signal inhibitors, parental CHO, primary screen, counter-screen for OX1R antagonist project, cell-based, fluorescence, Fluo-8 calcium dye; parental CHO-K1, ATP-induced calcium, Fluo-8 fluorescence; inhibition, % at 5.6 µM; 330,000 compounds, 0.63% hits;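 active means inhibition above that plate's mean sample inhibition plus 3 SD, cut at about 26% in these data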
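material = parental CHO cells | also added = ATP as calcium-mobilizing challenge | dosing = single point at 5.6 µM | detection = intracellular calcium via Fluo-8 no-wash fluorescent dye | read-out = % inhibition | benchmarks = low control ATP plus DMSO, high control DMSO only | repeats = one well per compound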
GPR7 antag = GPR7 receptor antagonists, primary screen, cell-based, fluorescence, single concentration | Neuropeptides B/W receptor type 1 (Homo sapiens), P48145 | GPR7-expressing cells, fluorescence antagonist assay | inhibition, % at 4.4 µM | 290,000 compounds, 1.1% hits | AID 1861, 2009; in the data active means inhibition above about 16%, passing the limit was not always enough;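 further: cells stimulated with the agonist NPW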
Target sequence (P48145 whole entry, looked up): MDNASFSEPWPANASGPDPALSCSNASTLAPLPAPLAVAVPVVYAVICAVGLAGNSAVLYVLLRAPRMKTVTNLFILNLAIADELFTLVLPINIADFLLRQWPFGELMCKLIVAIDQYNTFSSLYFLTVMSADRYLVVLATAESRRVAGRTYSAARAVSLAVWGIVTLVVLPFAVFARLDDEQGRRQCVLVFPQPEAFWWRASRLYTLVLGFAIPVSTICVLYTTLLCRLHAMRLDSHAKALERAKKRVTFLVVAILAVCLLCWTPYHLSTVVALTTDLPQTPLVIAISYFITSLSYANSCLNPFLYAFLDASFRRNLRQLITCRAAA
OX1R antag-2 = OX1R (HCRTR1) antagonists, primary screen, fluorescence, CHO/OX1R cells, Fluo-8 calcium, orexin A | Orexin/Hypocretin receptor type 1 (Homo sapiens), O43613 | Fluo-8 calcium fluorescence | inhibition, % at 5 µM | 330,000 compounds, 0.43% hits | AID 434989, 2010;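 active means inhibition above its plate's threshold, mean inhibition of all tested compounds on the plate plus 3 SD, cut at about 37% in these data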
GalR3 antagonist = GalR3 antagonists in HEK293 cells, primary screen, cell-based, fluorescence readout; inhibition, % at 3 µM; 360,000 compounds, 0.44% hits; HEK293 GalR3-CNG cAMP membrane potential fluorescence; galR3 body fused to GalR1 C-terminus;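 active means inhibition above the screen-wide average plus 3 SD, cut at about 13% in these data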;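 further: forskolin and galanin both at EC90 stimulate the cells; cAMP rise reported by CNG channel membrane potential dye signal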
Target sequence (O60755 1-299 limits assumed): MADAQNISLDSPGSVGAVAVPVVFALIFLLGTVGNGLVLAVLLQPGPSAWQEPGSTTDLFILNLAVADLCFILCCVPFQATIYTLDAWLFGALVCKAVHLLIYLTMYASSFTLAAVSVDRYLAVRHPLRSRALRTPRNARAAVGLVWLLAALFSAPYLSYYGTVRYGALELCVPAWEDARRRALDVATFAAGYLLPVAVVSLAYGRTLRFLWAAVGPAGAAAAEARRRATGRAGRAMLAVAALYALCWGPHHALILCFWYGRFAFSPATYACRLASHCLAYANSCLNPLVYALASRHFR
Of the large screens only hits and unclear results are named; the others gave an inactive call.

Cc1nc2ccc(C(=O)NCCCn3ccnc3)cn2c1N(C)C(=O)CCc1ccccc1	none (no result: OX1R antag-1, CHO parental Ca, GPR7 antag, OX1R antag-2)
Clc1ccc2c(c1)-c1nnc(Br)n1-c1ccccc1S2	OX1R antag-1 60
Cc1sc2ncnc(NCC(C)(C)N3CCOCC3)c2c1C	OX1R antag-1 82.1
Cc1ccc([C@H]2C(C(=O)O)=CC[C@@H](c3ccc(C)cc3)N2S(=O)(=O)c2ccc(C)cc2)cc1	OX1R antag-1 40.5 (no result: GPR7 antag)
O=[N+]([O-])c1cc([N+](=O)[O-])c2nonc2c1Nc1ccccc1O	none (no result: OX1R antag-1, CHO parental Ca, OX1R antag-2)
CC(=O)Nc1ccc(/C=N\NC(=O)CNS(=O)(=O)c2ccc([N+](=O)[O-])cc2)cc1	none
CCc1ccc([C@@H]2CC=C(C(=O)O)[C@H](c3cccc(Cl)c3)N2S(=O)(=O)c2ccc(C)cc2)cc1	OX1R antag-1 70.8 (no result: GPR7 antag)
Cc1noc(C)c1S(=O)(=O)N1CCCc2nc(-c3ccc(F)cc3)ccc21	none (no result: OX1R antag-1, CHO parental Ca, GPR7 antag, OX1R antag-2)
CCC(=O)Nc1ccc2nc3c(=O)[nH]c(=S)[nH]c3nc2c1	OX1R antag-1 65.1
COc1cccc(-c2nc(CS(=O)(=O)CC(=O)Nc3cccc(C(C)=O)c3)c(C)o2)c1	OX1R antag-1 47.9
CN(C)CCNc1ccc(-c2nn(C)c(=O)c3ccccc23)cc1[N+](=O)[O-]	OX1R antag-1 42.5
O=C(Oc1ccc[nH]c1=O)C1CC1	none (no result: OX1R antag-1, CHO parental Ca, GPR7 antag, OX1R antag-2)
O=C(Nc1ccc(OC(F)(F)F)cc1)Nc1cccc([N+](=O)[O-])c1	OX1R antag-1 78.5, CHO parental Ca 73.5, GPR7 antag 42.6
CC1CCCC(C)N1C(=O)COC(=O)c1ccc([N+](=O)[O-])o1 (centres undefined)	OX1R antag-1 39.3 (no result: GPR7 antag)
CCOC(=O)C[C@@H](C#N)NC(=O)[C@@H]1CCCN1C(=O)[C@@H](NC(=O)c1ccc(N)c(Cl)c1)C(C)(C)C	none (no result: OX1R antag-1, CHO parental Ca, GPR7 antag, OX1R antag-2)
COc1ccccc1Nc1c([N+](=O)[O-])cncc1[N+](=O)[O-]	none
Cc1cc(C(=O)N[C@@H](c2ccccc2)[C@]2(C)C[C@H]2[C@@H](C)C(=O)Nc2ccc3ccccc3c2)no1	none
CCOC(=O)c1nnn(-c2nc(OC)nc(N3CCCCC3)n2)c1-c1ccccc1	none (no result: OX1R antag-1, CHO parental Ca, OX1R antag-2, GalR3 antagonist)
CCc1ccc[n+](-c2[nH]c(=O)sc2/C=N/N=C(\[O-])c2ccncc2)c1	OX1R antag-1 40.0
O=C(Nc1nc2ccc(F)cc2s1)C1CCN(S(=O)(=O)c2cc([N+](=O)[O-])ccc2Cl)CC1	CHO parental Ca 66.9
COC(=O)[C@H](Cc1ccccc1)N1CC(N2CCCC2)CS1(=O)=O (some centres undefined)	none (no result: OX1R antag-1, CHO parental Ca, GPR7 antag, OX1R antag-2)
COc1cccc(CNc2nc3cc(-c4ccc(C(=O)N5CCN(C)CC5)cc4)sc3c(=O)n2C)c1	none (no result: OX1R antag-1, CHO parental Ca, GPR7 antag, OX1R antag-2)
O=C(c1ccco1)N1N=C(c2ccccc2O)CC1c1cccs1 (centres undefined)	none (no result: OX1R antag-1, CHO parental Ca, GPR7 antag, OX1R antag-2)
CCOC(=O)c1c(C)[nH]c(C)c1C(=O)COC(=O)c1cc2ccccc2cc1O	OX1R antag-1 72
CCOC(=O)c1c(-c2ccccc2)oc2ccc(O)c(CN(C)C)c12	none
O=C(/C=C/c1cccc([N+](=O)[O-])c1)Nc1cc(C(=O)O)cc(C(=O)O)c1	OX1R antag-1 62.1
Cc1ccc([C@H]2C(C(=O)O)=CC[C@@H](c3ccc(C(C)C)cc3)N2S(=O)(=O)c2ccc(C)cc2)cc1	CHO parental Ca 36.6 (no result: GPR7 antag)
CCOC(=O)C1CCN(c2ncnc3c2oc2ccccc23)CC1	OX1R antag-1 62
O=C(CCN1C(=O)c2ccccc2C1=O)OCN1C(=O)c2ccccc2C1=O	none
COc1ccc(OC)c(NC(=O)CS(=O)(=O)Cc2nc(-c3ccccc3C)oc2C)c1	OX1R antag-1 72.2 (no result: GalR3 antagonist)
CCc1nnc(N/N=C/c2ccccc2F)n1N	OX1R antag-1 73.5
Cc1ccccc1Nc1c([N+](=O)[O-])cncc1[N+](=O)[O-]	OX1R antag-1 63.0
COc1ccc(-c2[nH]ncc2-c2cscn2)c(O)c1	none
CCn1c(SCC(=O)Nc2oc(C)c3c(C)n[nH]c(=O)c23)nnc1-c1ccco1	none (no result: OX1R antag-1, CHO parental Ca, GPR7 antag, OX1R antag-2)
COc1cc2c(c(OC)c1OC)CC(c1ccccc1)=C(c1ccccc1)CC2NC(=O)C(F)(F)F (centres undefined)	none (no result: OX1R antag-1, CHO parental Ca, GPR7 antag, OX1R antag-2)
Cc1ccc(S(=O)(=O)N2[C@@H](c3ccc(Cl)cc3)C(C(=O)O)=CC[C@H]2c2ccc(C(C)C)cc2)cc1	none (no result: GPR7 antag)
CSc1ccc(NC(=O)NN(c2ccccc2)C2CCS(=O)(=O)C2)cc1 (centres undefined)	none (no result: OX1R antag-1, CHO parental Ca, GPR7 antag, OX1R antag-2)
CC1CC(C)CN(C(=O)COC(=O)c2ccc([N+](=O)[O-])o2)C1 (centres undefined)	none (no result: GPR7 antag)
Cc1ccc(S(=O)(=O)/C=C2\OCc3ccccc32)cc1	none (no result: OX1R antag-1, CHO parental Ca, GPR7 antag, OX1R antag-2)
CCNC(=O)C1(C)CCCN(C(=O)c2cccnc2Oc2ccccc2)C1 (centres undefined)	none (no result: OX1R antag-1, CHO parental Ca, GPR7 antag, OX1R antag-2)
N#Cc1c2n(c(=S)n(-c3ccc(OC(F)F)cc3)c1=O)CCCCC2	GPR7 antag 17.3
CCOC(=O)c1nn(-c2ccccc2)c(C#N)c1N	none
Fc1ccc2nc(-c3ccc(CN4CCC(c5nc6ccccc6[nH]5)CC4)cc3)c(-c3ccccc3)nc2c1	none (no result: OX1R antag-1, CHO parental Ca, GPR7 antag, OX1R antag-2)
COCCCN1C(=O)C(CC(=O)NCC2CCCCC2)CC(C(=O)N(C)C)=C1C (centres undefined)	none (no result: OX1R antag-1, CHO parental Ca, GPR7 antag, OX1R antag-2)
COc1ccc(-c2n[nH]nc2C2=CC(=O)CC(C)(C)C2)cc1	none (no result: OX1R antag-1, CHO parental Ca, GPR7 antag, OX1R antag-2)
O=C1C=C(C#Cc2ccccc2)C[C@@H](c2ccc(F)cc2)C1	none (no result: OX1R antag-1, CHO parental Ca, GPR7 antag, OX1R antag-2)
COc1ccccc1N1CCN(CC(=O)Nc2ccc(CN3CCCCC3)cc2)CC1	none (no result: GalR3 antagonist)
O=C(NNC(=O)c1cc([N+](=O)[O-])ccc1Cl)c1cccs1	OX1R antag-1 46
Cc1ccc(CNC(=O)c2nnc(Cc3ccc(Cl)cc3)o2)cc1	CHO parental Ca 44
COc1ccc(OCCSc2nc3ccccc3n2CCC(=O)O)cc1	OX1R antag-1 54.5
O=S(=O)(c1ccc(Cl)cc1)N1CCN(c2ncnc3sccc23)CC1	CHO parental Ca 46 (no result: GPR7 antag)
COc1ccc(C(=O)Nc2ccc(N3CCCC3)cc2)cc1	none
COc1n[nH]c2nncnc12	OX1R antag-1 121
CN(c1ccc(NC(=O)Cc2cn(C)c3ccccc23)cc1)c1ccccn1	none (no result: OX1R antag-1, CHO parental Ca, GPR7 antag, OX1R antag-2)
CC(C)NS(=O)(=O)c1ccc(CCC(=O)Nc2cc(Cl)ccc2Oc2ccccc2)cc1	CHO parental Ca 43.7 (no result: GalR3 antagonist)
O=C(Nc1ccc(Cl)cc1)NC1CCCCC1Cc1ccco1 (centres undefined)	OX1R antag-1 47
COc1ccc2c3c(cccc13)N(C)N=C2C	OX1R antag-1 66
CCCCN(C=O)c1c(CC)nc2ccc(C(=O)NCCCn3ccnc3)cn12	none (no result: OX1R antag-1, CHO parental Ca, GPR7 antag, OX1R antag-2)
